Results taken from ChEMBL document CHEMBL1629492 (Eur J Med Chem, 2010).

Columns and labels:
[1] = target: T1, Alpha-1A adrenergic receptor (Homo sapiens, UniProt P35348); assay: Displacement of [3H]prazosin from human alpha1A adrenoceptor expressed in CHO cells; format: cell-based
T1 sequence (P35348 whole entry): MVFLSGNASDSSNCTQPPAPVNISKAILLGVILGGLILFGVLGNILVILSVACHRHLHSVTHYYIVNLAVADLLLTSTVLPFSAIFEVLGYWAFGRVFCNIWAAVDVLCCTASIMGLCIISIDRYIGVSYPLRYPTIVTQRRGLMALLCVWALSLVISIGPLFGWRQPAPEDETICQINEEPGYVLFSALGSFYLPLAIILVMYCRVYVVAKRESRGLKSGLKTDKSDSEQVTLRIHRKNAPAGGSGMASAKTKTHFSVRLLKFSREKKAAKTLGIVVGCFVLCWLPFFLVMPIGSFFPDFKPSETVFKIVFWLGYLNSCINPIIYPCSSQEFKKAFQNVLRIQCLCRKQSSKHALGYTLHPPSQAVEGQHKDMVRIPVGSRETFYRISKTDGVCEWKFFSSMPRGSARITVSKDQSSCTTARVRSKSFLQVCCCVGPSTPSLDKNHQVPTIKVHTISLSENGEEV
Method in brief: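 Membranes ([…], as printed) from CHO cells stably expressing the cloned human α1a subtype were incubated with 0.1–0.4 nM [³H]prazosin and competitor (1 pM up to the top concentration) in 50 mM Tris-HCl, pH 7.4, for 30 min at 25 °C. Non-specific binding was defined with phentolamine, and incubations ended by rapid filtration. IC50 was converted to Ki by Cheng–Prusoff. Reported as pKi from 2–3 triplicate experiments.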

[2] = Selectivity ratio of Ki for human alpha1A adrenoceptor to Ki for human Alpha-1B adrenoceptor
Method in brief: (§1)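 Subtype selectivity is the antilog of the difference between pKi values, from [³H]prazosin displacement (0.1–0.4 nM, 30 min, 25 °C, pH 7.4) at cloned human α1a, α1b and α1d receptors in CHO membranes. Ki values came from IC50 via Cheng–Prusoff.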

Rattus norvegicus [3] = species: Rattus norvegicus; assay: Selectivity ratio of Ki for alpha1A adrenoceptor in Wistar rat vas deferens to Ki for Alpha-1D adrenoceptor in Wistar rat thoracic aorta; format: tissue-based
Rattus norvegicus [4] = species: Rattus norvegicus; assay: Selectivity ratio of EC50 for alpha1A adrenoceptor in Wistar rat vas deferens to EC50 for Alpha-1D adrenoceptor in Wistar rat thoracic aorta; format: tissue-based
[5] = target: T2, Alpha-1D adrenergic receptor (Homo sapiens, UniProt P25100); assay: Displacement of [3H]prazosin from human Alpha-1D adrenoceptor expressed in CHO cells; format: cell-based
T2 sequence (P25100 whole entry): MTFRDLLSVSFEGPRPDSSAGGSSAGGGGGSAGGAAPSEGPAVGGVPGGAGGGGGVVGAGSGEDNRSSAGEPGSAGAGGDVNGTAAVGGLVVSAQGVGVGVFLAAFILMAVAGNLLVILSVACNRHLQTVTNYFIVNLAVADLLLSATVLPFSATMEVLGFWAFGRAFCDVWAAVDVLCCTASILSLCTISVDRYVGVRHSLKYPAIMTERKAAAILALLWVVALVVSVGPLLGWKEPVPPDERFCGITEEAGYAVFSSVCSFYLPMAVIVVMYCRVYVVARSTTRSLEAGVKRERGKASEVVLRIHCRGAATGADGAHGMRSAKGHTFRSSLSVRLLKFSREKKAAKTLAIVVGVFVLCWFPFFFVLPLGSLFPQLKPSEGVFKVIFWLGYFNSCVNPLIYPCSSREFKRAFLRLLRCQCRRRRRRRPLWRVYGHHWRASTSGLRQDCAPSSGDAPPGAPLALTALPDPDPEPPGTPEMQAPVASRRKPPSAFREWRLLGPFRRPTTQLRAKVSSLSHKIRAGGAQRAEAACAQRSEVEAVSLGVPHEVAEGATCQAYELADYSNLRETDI
Method in brief: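 Membranes ([…], as printed) from CHO cells stably expressing the cloned human α1d subtype were incubated with 0.1–0.4 nM [³H]prazosin and competing drug (1 pM upward) in 50 mM Tris-HCl, pH 7.4, for 30 min at 25 °C. Phentolamine defined non-specific binding. IC50 was converted to Ki by Cheng–Prusoff. Reported as pKi from 2–3 triplicate experiments.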

[6] = Selectivity ratio of Ki for human alpha1A adrenoceptor to Ki for human Alpha-1D adrenoceptor; method in brief: as §1
Rattus norvegicus [7] = species: Rattus norvegicus; assay: Selectivity ratio of Ki for alpha1A adrenoceptor in Wistar rat vas deferens to Ki for Alpha-1B adrenoceptor in Wistar rat spleen; format: tissue-based
[8] = target: T3, Alpha-1D adrenergic receptor (Rattus norvegicus, UniProt P23944); assay: Antagonist activity at Alpha-1D adrenoceptor in Wistar rat thoracic aorta assessed as noradrenaline induced contractions after 30 mins
T3 sequence (P23944 whole entry): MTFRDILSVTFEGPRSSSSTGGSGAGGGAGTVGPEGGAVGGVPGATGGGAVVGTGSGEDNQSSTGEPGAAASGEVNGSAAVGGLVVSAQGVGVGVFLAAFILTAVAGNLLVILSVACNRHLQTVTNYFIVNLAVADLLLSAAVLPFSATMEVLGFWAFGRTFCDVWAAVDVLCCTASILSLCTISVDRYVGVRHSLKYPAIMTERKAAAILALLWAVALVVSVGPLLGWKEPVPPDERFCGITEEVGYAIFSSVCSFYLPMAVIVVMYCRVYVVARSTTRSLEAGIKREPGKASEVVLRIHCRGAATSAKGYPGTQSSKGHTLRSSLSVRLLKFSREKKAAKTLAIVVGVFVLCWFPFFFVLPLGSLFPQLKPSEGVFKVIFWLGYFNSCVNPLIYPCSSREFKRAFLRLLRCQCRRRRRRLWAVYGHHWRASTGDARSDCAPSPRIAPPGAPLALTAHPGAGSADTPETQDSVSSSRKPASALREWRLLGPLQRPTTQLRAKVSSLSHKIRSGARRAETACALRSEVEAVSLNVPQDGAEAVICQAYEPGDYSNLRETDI

[9] = target: T4, Alpha-1A adrenergic receptor (Rattus norvegicus, UniProt P43140); assay: Antagonist activity at alpha1A adrenoceptor in Wistar rat vas deferens assessed as noradrenaline induced contractions after 30 mins; format: functional, tissue-based; conditions: read-out: pA2 (converted)
T4 sequence (P43140 whole entry): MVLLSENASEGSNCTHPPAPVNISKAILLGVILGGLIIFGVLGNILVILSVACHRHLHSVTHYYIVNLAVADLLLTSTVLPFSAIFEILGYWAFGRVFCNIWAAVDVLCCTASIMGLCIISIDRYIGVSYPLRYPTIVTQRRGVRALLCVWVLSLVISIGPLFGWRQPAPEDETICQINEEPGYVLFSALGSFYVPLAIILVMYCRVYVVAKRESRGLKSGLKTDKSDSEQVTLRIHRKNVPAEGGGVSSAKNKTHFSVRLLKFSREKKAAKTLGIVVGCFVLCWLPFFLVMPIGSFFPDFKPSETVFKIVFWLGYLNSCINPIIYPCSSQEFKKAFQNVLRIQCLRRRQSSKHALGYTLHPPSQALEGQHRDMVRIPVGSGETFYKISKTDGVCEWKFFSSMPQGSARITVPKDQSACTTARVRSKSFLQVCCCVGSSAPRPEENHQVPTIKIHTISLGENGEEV
Method in brief: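 Prostatic portions (2 cm) of vas deferens from male Wistar rats (275–300 g) were held under 0.35 g tension in Tyrode solution at 37 °C with cocaine present. Tissues were equilibrated 45 min, primed twice with noradrenaline, then given a cumulative isotonic noradrenaline curve.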

## COc1ccc(C[C@@H](C)NCCOc2ccccc2OCc2ccccc2)cc1S(N)(=O)=O
[1]
  Ki: 0.347 nM
[2]
  Ki ratio: 6
Rattus norvegicus [3]
  Selectivity ratio: 3
Rattus norvegicus [4]
  Selectivity ratio: 3
[5]
  Ki: 0.324 nM
[6]
  Ki ratio: 0.9
Rattus norvegicus [7]
  Selectivity ratio: 12

## COc1ccc(C[C@@H](C)NC[C@H]2Oc3ccccc3O[C@H]2C)cc1S(N)(=O)=O
[1]
  Ki: 19.1 nM
[2]
  Ki ratio: 4
Rattus norvegicus [3]
  Selectivity ratio: 2
Rattus norvegicus [4]
  Selectivity ratio: 2
[8]
  Kb: 60.3 nM
[5]
  Ki: 17.4 nM
[6]
  Ki ratio: 0.9
Rattus norvegicus [7]
  Selectivity ratio: 1
[9]
  Kb: 30.2 nM

## COc1ccc(C[C@@H](C)NCCOc2ccccc2OCC(F)(F)F)cc1S(N)(=O)=O
[1]
  Ki: 0.603 nM
[2]
  Ki ratio: 9
Rattus norvegicus [3]
  Selectivity ratio: 4
Rattus norvegicus [4]
  Selectivity ratio: 4
[8]
  Kb: 0.955 nM
[5]
  Ki: 0.955 nM
[6]
  Ki ratio: 2
Rattus norvegicus [7]
  Selectivity ratio: 4
[9]
  Kb: 0.263 nM

## COc1ccc(C[C@@H](C)NC[C@@H]2Oc3ccccc3O[C@@H]2C)cc1S(N)(=O)=O
[1]
  Ki: 11.5 nM
[2]
  Ki ratio: 3
Rattus norvegicus [3]
  Selectivity ratio: 1
Rattus norvegicus [4]
  Selectivity ratio: 1
[8]
  Kb: 21.4 nM
[5]
  Ki: 15.5 nM
[6]
  Ki ratio: 1
Rattus norvegicus [7]
  Selectivity ratio: 1
[9]
  Kb: 16.2 nM

## COc1ccc(C[C@@H](C)NCCOc2ccccc2OC(C)C)cc1S(N)(=O)=O
[1]
  Ki: 0.339 nM
[2]
  Ki ratio: 5
Rattus norvegicus [3]
  Selectivity ratio: 2
Rattus norvegicus [4]
  Selectivity ratio: 2
[8]
  Kb: 0.501 nM
[5]
  Ki: 0.245 nM
[6]
  Ki ratio: 0.7
Rattus norvegicus [7]
  Selectivity ratio: 7
